# High-throughput results from PubChem BioAssay.
# In the library only some 3.1% were active in any assay of this set; here they are far more common.
# SENP6 block – inhibitors of human SENP6 protease; Q9GZR1; Recombinant SENP6 catalytic domain, aminoluciferin luminescence; inhibition, % at 10 µM; actives 1.8% (n = 330,000); AID 2599;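 active = inhibition above about 50% at the single tested dose, limit read from the data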
# UBC13 inh – human UBC13 polyubiquitination inhibition. UBC13 polyubiquitin chain formation, TR-FRET. inhibition, % at 20 µM. actives 0.47% (n = 330,000). AID 485273; in the data active = inhibition above about 45%, passing the limit was not always enough; inconclusive = no clear call, values can overlap the other calls
# SENP8 block-1 – SENP8 (human) protease inhibition. recombinant SENP8, Nedd8 substrate fluorescence. inhibition, % at 20 µM. actives 0.64% (n = 360,000). AID 602440; in the data active = inhibition mostly above about 40%, no sharp cut-off; inactive = mostly below about 27%
# Target sequence (Q96LD8 whole entry, looked up): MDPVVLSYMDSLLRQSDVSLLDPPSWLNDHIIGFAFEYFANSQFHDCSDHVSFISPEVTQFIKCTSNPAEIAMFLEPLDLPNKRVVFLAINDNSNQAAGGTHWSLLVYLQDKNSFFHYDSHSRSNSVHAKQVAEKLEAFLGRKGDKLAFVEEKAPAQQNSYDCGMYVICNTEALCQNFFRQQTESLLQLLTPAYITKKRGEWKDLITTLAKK
# SENP8 block-2 – SENP8 protease inhibition. actives 1.2% (n = 330,000). AID 2540. purified SENP8, Z-RLRGG-aminoluciferin cleavage, luminescence. Q96LD8. inhibition, % at 10 µM; in the data active = inhibition above about 50%
# Apaf-1 inh – blocks human Apaf-1 apoptosome activity; actives 0.71% (n = 330,000); O14727; inhibition, % at 20 µM; AID 489030; reconstituted apoptosome caspase-3 activity, DEVD-Rh110 fluorescence; active = inhibition of at least 40% at 20 µM
#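 detection = Rh110 fluorescence intensity | test system = biochemical Apaf-1 apoptosome reconstitution | also added = cytochrome c and DEVD-Rh110 substrate | schedule = 30 min plus 50 min, RT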
# SENP7 block – blocks the human protease SENP7. Q9BQF6. recombinant SENP7, Z-RLRGG-aminoluciferin luminescence, 40 min. inhibition, % at 5 µM. actives 1.5% (n = 330,000). AID 434973;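 active = inhibition above about 50% at the single test dose, limit read from the data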
# Target sequence (Q9BQF6 706-1050 limits assumed): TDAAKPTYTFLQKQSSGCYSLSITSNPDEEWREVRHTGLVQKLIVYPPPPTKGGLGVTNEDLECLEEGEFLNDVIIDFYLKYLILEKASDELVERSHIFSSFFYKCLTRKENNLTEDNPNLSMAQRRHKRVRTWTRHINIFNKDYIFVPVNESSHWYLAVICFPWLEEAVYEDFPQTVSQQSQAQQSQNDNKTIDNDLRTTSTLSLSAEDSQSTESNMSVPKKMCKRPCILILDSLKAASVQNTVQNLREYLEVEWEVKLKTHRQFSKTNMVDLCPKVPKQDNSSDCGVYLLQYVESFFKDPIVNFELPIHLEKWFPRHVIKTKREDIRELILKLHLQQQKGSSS
# Hits are given with their value; 0 = inactive; ? = inconclusive; - = no result shown.
SMILES,SENP6 block,UBC13 inh,SENP8 block-1,SENP8 block-2,Apaf-1 inh,SENP7 block
CC(/C=C1\SC(=S)N(NC(=O)c2ccc(C)cc2)C1=O)=C\c1ccccc1,0,0,40,0,0,0
CCN1CCc2c(sc(NC(=O)c3cc4ccccc4cc3OC)c2C(N)=O)C1,0,0,0,0,65,0
O=C(c1ccccc1)c1ccc(O)c(O)c1O,-,-,46.7,-,-,-
Cc1ccc(Sc2ncccc2O)cc1,0,0,0,0,0,0
Clc1ccccc1Nc1nc(NCC2CC2)nc2ccsc12,-,-,0,-,-,-
COc1cc(NC(=O)c2ccc(-c3cnn(C)c3)c3ccoc23)cc(OC)c1OC,-,-,0,-,-,-
COc1cc(/C=C2/C(=O)N(c3ccc(C(=O)O)cc3)N=C2C)cc(OC)c1O,0,0,0,0,78,0
CCCCN1C(=O)/C(=C/C=C2/CC(C)(C)CN2C)SC1=S,0,0,46,0,0,0
O=[N+]([O-])c1cccnc1N/N=C/c1ccccc1O,93,0,0,87,0,97
O=[N+]([O-])c1ccccc1/C=N/Nc1nccnc1Cl,0,0,0,0,0,0
Cn1cccc1/C=C1\SC(=S)N(NC(=O)c2ccccc2)C1=O,-,-,0,-,-,-
CCCCNC(=O)C1(C)CCN1Cc1cccc2c(OC)cc(C(=O)OCC)cc12 (stereo not drawn),-,-,0,-,-,-
CCC(CO)Oc1cc(NCc2cc(C)cc(C)c2)c2ncn(C(C)C)c2c1 (stereo not drawn),0,0,0,0,0,0
O=C(O)c1ccc(CSC2CCCCC2)cc1,58,0,0,51,0,0
COc1ccc2[nH]c3c(=O)n(/N=C/c4ccc(OC)c(CN5CCCC5)c4)c(C)nc3c2c1,0,0,0,0,43,0
CC1CC(=O)c2c(cc3c(-c4c(O)cc(O)c5c(O)c6c(cc45)OC(C)CC6=O)c(O)cc(O)c3c2O)O1 (stereo not drawn),0,0,71,0,62,0
O=C(NCc1ccccc1)C(C1CC1)n1c(CSCCOc2ccccc2)nc2ccccc21 (stereo not drawn),-,-,0,-,-,-
COc1ccc(/C=N/Nc2nc(=O)[nH]nc2C)cc1[N+](=O)[O-],0,0,0,0,0,0
CN(C)c1ccc(N=Nc2ccccc2C(=O)OCC(=O)N2CCCCCC2)cc1,0,0,57,0,0,0
COc1cc(Cn2c3ccc(NC(=O)CC(C)C(F)(F)F)cc3c(=O)n2C)ccc1F (stereo not drawn),-,-,0,-,-,-
Nc1c(C(=O)N/N=C/c2ccccc2)cnn1-c1ccccc1,67,0,0,0,0,51
Nc1c(C(=O)NCC2CCCO2)c2nc3ccccc3nc2n1/N=C/c1ccncc1 (stereo not drawn),-,-,0,-,-,-
CCOc1ccc(/C=C2\SC(=S)N(CCCC(=O)NCCCN3CCOCC3)C2=O)cc1,0,0,0,0,42,0
CCOc1ccc(N/C=C\C(=O)c2ccc3c(c2)OCO3)cc1,0,0,0,0,0,0
O=C(Cn1nnc(-c2ccccc2)n1)N/N=C/c1cccc([N+](=O)[O-])c1O,0,0,27,0,0,0
SMILES,SENP6 block,UBC13 inh,SENP8 block-1,SENP8 block-2,Apaf-1 inh,SENP7 block
Cc1ccc2oc(/N=C(\N)NC(=O)C(C)(C)C)nc2c1,0,0,0,0,0,65
COc1ccc(S(=O)(=O)N2CCC(C(=O)NCCC(=O)NCc3ccccn3)CC2)cc1,-,-,0,-,-,-
CC1=C(C(=O)N(C(C)C)C(C)C)CC(CC(=O)NCc2ccco2)C(=O)N1Cc1ccc(C(C)(C)C)cc1 (stereo not drawn),-,-,0,-,-,-
O=C(Nc1cccc(-c2ccc(N3CCOCC3)nn2)c1)c1ccc([N+](=O)[O-])cc1,0,0,0,0,0,0
CC(C)(C)C(=O)OC/C(N)=N/OC(=O)c1ccc(Cl)c(Cl)c1,0,0,0,0,0,0
O=C(NCc1ccccc1Cl)c1csc([C@@H]2O[C@H](CO)[C@H](O)[C@H](O)[C@H]2O)n1,-,-,0,-,-,-
C[C@H](CO)N1C[C@H](C)[C@@H](CN(C)Cc2ccc3cccnc3c2)OCc2cnnn2CCCC1=O,-,-,0,-,-,-
CCN(CC)CCNC(=O)c1cc2c(=O)n(C)c3ccccc3c2n1C,0,48,0,0,0,0
Cc1cc2nc(C3CCCCC3)c(Cc3ccccc3)n2c(C)c1Br,-,-,0,-,-,-
Clc1ccccc1N=Nc1ccccn1,-,-,57,-,-,-
COc1ccc(C(N)c2csc(Nc3ccc(C(F)(F)F)cn3)n2)cc1 (stereo not drawn),-,-,0,-,-,-
CN(C)c1cccc2c1C(=O)c1ccccc1C2=O,0,0,0,0,0,0
COc1ccc(C(=O)c2coc(-c3ccccc3C(=O)O)c2C(=O)O)cc1,0,0,0,0,0,0
CC1CCN(c2nc3ccc(C(=O)O)cc3s2)CC1,97.4,0,0,97.1,0,96.2
O=C(Cc1ccccc1)Nc1nc2ccccc2s1,0,0,0,0,0,0
CCC(CO)Oc1cc(NCc2ccc(F)cc2)c2ncn(C(C)C)c2c1 (stereo not drawn),0,0,0,0,43.5,0
CCOC(=O)C1Nc2ccc(Br)cc2C2C=CCC12 (stereo not drawn),0,0,59,0,0,0
O=C(Nc1cccc(-c2cnc3ccccc3n2)c1)c1ccco1,0,0,0,0,0,0
CC1CCN(C(=O)C2CCC(CNS(=O)(=O)c3ccc4c(c3)C(C)(C)C(=O)N4C)CC2)CC1 (stereo not drawn),-,-,0,-,-,-
COc1ccccc1NS(=O)(=O)c1cccc(C(=O)N2CCN(C/C=C/c3ccccc3)CC2)c1,0,0,0,0,46,0
O=C(COc1ccccc1C(=O)c1cnn(-c2ccccc2)c1)Nc1ccccc1,0,0,0,0,0,0
Cc1ccc(Cl)cc1Nc1nc(-c2sc(NC(=O)c3cccc(Cl)c3)nc2C)cs1,66,0,-,56,0,0
CCC1CCc2sc(C(=O)NCC(c3ccc(OC)cc3)N3CCCC3)cc2C1 (stereo not drawn),0,0,0,0,46,0
CC(=O)Nc1cc2c(cc1[N+](=O)[O-])-c1ccccc1C2O (stereo not drawn),-,-,41,-,-,-
COc1ccc(/C=C(\C#N)c2nc3ccccc3[nH]2)cc1O,57,0,0,0,0,0
SMILES,SENP6 block,UBC13 inh,SENP8 block-1,SENP8 block-2,Apaf-1 inh,SENP7 block
COc1cc(CN(CC2CCCO2)C(=O)c2ccco2)cc(OC)c1OC (stereo not drawn),0,0,0,0,0,0
Nc1ccc(O)c2c1C(=O)c1ccccc1C2=O,0,0,65,0,0,0
Cc1nc2ccc(C(=O)N(C)Cc3ccco3)cn2c1N(C)CC1CCCCC1,-,-,0,-,-,-
O=[N+]([O-])c1ccccc1N=Nc1ccc(O)cc1O,-,-,65,-,-,-
CC1=NN(C(C#N)c2ccccc2O)C(C)(C)C1 (stereo not drawn),0,0,43,0,0,0
c1ccc(CNc2nc(NCCc3ccncc3)c3sccc3n2)cc1,-,-,0,-,-,-
Cc1nc2ccccc2c(=O)n1/N=C/c1ccc(O)c(O)c1O,0,0,69.4,0,0,0
Cc1cc(/C=C2\C(=O)NN(c3ccccc3)C2=O)c(C)n1-c1ccccc1O,0,0,53,0,0,0
CCCCc1nnc(NC(=O)c2oc3ccc(OC)cc3c2C)s1,0,0,0,0,0,0
